Sampled rows, rich in hits. Any-hit rate of the full collection: about 1.8%.
HTRA1 inhibitor: inhibitors of human serine peptidase HTRA1; AID 504803; recombinant HTRA1, FP-rhodamine activity-based probe, fluorescence polarization; 0.5% of 340,000 active; inhibition, % at 5.96 µM; Q92743; in the data active = inhibition above about 36%;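 note: 0% = enzyme with DMSO and 100% = wells lacking enzyme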
Tn6 DDE FP: inhibitors of Tn6 peptide binding to human fibrin DD(E); 0.21% of 370,000 active; Fibrin DD(E) TRITC-Tn6 fluorescence polarization displacement; inhibition, % at 8.3 µM; P02675;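 active = inhibition above a per-campaign cutoff: mean of compounds within control limits plus 3 SD, cut at about 15% in these data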;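 note: 0% = median of all compound wells on the plate and 100% = blocking peptide control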
mABHD4 FP: ABHD4 (mouse) inhibition, primary FP screen; 0.54% of 370,000 active; purified mABHD4, FP-Rh probe fluorescence polarization; inhibition, % at 8.92 µM;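 active = inhibition exceeding the mean over every tested compound plus 3 SD, cut at about 30% in these data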;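 note: 0% = plate median of compound wells and 100% = S159A mutant with DMSO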
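Assay system: mouse ABHD4 enzyme, wild type / Also added: fluorescent activity-based probe FP-Rh / Doses: single nominal dose of 8.92 µM, 0.89% DMSO final / Timing: 45 min compound pre-incubation plus 60 min probe step, 25 °C / Signal: FP readout, ex 525 nm / em 598 nm / Control set: S159A mutant/DMSO as 100%, compound-well median as 0%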
TCR-CD3 inh: human TCR-CD3 binding inhibition; TAMRA-labeled TCR probe fluorescence, biochemical; 0.37% of 360,000 active; AID 651800; inhibition, % at 9.4 µM; in the data active = inhibition above about 19%;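 note: recombinant mutant TCR 2C K166C tagged with TAMRA read by polarization; 0% = receptor in buffer alone and 100% = receptor with positive control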
Tn7 DDE FP: DD(E)-Tn7 binding inhibition, primary FP screen; FP displacement of FITC-Tn7 peptide from fibrin DD(E); 0% = median of compound wells per plate; inhibition, % at 8.3 µM; 0.13% of 370,000 active; AID 720508;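 active = inhibition above the mean of compounds falling within the control limits plus 3 SD of them, cut at about 14% in these data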;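 note: 0% = plate median of compound wells and 100% = 10 µM Aha-Tn7 peptide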
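Also added: labelled Tn7 tracer, 0.1 µM; Assay system: human fibrin DD(E) protein; Amount: 2 µM fibrin DD(E); Schedule: 10 min compound pre-incubation, 3 h probe incubation at room temperature; Repeats: one replicate per compound; Read-out basis: percent inhibition; Measured by: fluorescence polarization of the labelled Tn7 tracer.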
SIAE inh: human SIAE inhibition, primary screen; SIAE FP-Rh probe binding, fluorescence polarization; 0.69% of 370,000 active; inhibition, % at 9.66 µM;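 active = inhibition above a cutoff: mean of compounds within the control limits plus 3 SD of those, cut at about 17% in these data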;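 note: 0% = plate median of compound wells and 100% = probe without SIAE protein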
Target sequence (Q9HAT2 whole entry, looked up): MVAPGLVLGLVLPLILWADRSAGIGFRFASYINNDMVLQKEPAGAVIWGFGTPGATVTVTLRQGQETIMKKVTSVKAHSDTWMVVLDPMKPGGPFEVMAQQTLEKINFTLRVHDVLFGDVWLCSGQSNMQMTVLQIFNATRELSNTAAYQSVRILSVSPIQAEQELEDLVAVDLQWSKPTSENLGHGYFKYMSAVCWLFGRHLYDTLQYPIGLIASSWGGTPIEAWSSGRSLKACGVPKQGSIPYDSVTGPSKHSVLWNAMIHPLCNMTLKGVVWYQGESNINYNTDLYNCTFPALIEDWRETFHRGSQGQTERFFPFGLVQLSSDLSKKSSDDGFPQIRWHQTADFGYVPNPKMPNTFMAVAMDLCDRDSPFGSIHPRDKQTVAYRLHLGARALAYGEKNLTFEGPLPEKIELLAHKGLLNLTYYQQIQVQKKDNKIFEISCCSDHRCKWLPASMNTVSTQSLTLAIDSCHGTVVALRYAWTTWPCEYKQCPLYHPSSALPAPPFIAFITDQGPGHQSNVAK
SIAE inh conf: human SIAE inhibition, confirmation. AID 1117263. SIAE FP-Rh activity-based probe, fluorescence polarization. 13% of 2,300 active. inhibition, % at 9.66 µM. shares compounds with SIAE inh;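 active = mean inhibition of the replicates above the hit cutoff set in the primary screen, cut at about 17% in these data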;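 note: 0% = SIAE with DMSO and probe and 100% = probe without SIAE; inhibitors lower polarization as more probe stays unbound to SIAE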
* = called active by the depositor; nt = not tested or not shown.

SMILES | HTRA1 inhibitor | Tn6 DDE FP | mABHD4 FP | TCR-CD3 inh | Tn7 DDE FP | SIAE inh | SIAE inh conf
C[C@H]1CN([C@@H](C)CO)S(=O)(=O)c2ccc(Br)cc2O[C@@H]1CN(C)Cc1ccccc1 | -31.2 | -6.5 | -4.4 | 8.2 | 5.9 | 8.3 | nt
Cn1ncc(Br)c1N1C(=O)CCC1=O | nt | -8.4 | -1.2 | -3.2 | 4.1 | 19.8* | 1.9
Cc1nc(N)sc1-c1csc(Nc2cccc(O)c2)n1 | 16.0 | -1.9 | 21.5 | 4.5 | 0.0 | 17.4* | -2.6
Cc1ccc(NC(=O)CSc2nccn2Cc2ccccc2)cc1C | -21.7 | -4.6 | 0.0 | 1.4 | 5.6 | 17.6* | 2.5
C(=C\c1ccccc1)/CSc1nnc(-c2cccnc2)o1 | -0.2 | 5.7 | -18.1 | -1.8 | -1.3 | 20.9* | 1.5
CCOC(=O)C1CN(S(C)(=O)=O)c2cc(CC(=O)OC)ccc2O1 (stereo not drawn) | 0.5 | 2.6 | 3.6 | 5.5 | 2.8 | 28.6* | 5.3
Cc1ccc([C@H]2N[C@]3(CCCN(CC4CCCCC4)C3=O)[C@H]3C(=O)N(C)C(=O)[C@@H]23)cc1 | 5.6 | 6.3 | -0.5 | 0.4 | 3.4 | 11.2 | nt
C=CCn1c(SCC(=O)Nc2cc(C)on2)nnc1-c1ccccc1OC | 3.3 | -1.4 | 1.0 | -4.7 | 4.4 | 4.9 | nt
CSc1cccc(NC(=O)C(=O)NCc2ccccc2)c1 | nt | -3.9 | 0.3 | 5.4 | 7.0 | 1.8 | nt
Cc1ccc(S(=O)(=O)Nc2nc(C)c(NC(=O)Nc3ccc(Cl)cc3Cl)s2)cc1 | 13.1 | -5.7 | 17.1 | 1.9 | -7.5 | 34.6* | 29.4*
O=C(NCC(F)(F)F)c1cc2c(c(-c3cccc(-c4ccccc4F)c3)n1)[C@H](CCO)N(C(=O)CC1CC1)C2 | nt | -4.0 | -11.5 | -3.0 | 0.7 | -3.9 | nt
O=C(CSc1nnc(CN2CCOCC2)n1-c1ccc(Cl)cc1)Nc1cc(Cl)ccc1O | -3.9 | 0.2 | -3.6 | 6.7 | 11.8 | 26.6* | -13.5
COC(=O)[C@]12C[C@H](CC(=O)NCCc3ccccc3OC)C(=O)N(CCc3ccc(OC)c(OC)c3)C1=C[C@H](C(C)C)O[C@@H]2C1CC1 | nt | 1.6 | 1.8 | nt | 0.5 | 3.7 | nt
O=C(O)CCN1C(=O)/C(=C2\C(=O)N(Cc3ccc(F)cc3)c3ccccc32)SC1=S | -4.7 | 7.6 | 5.9 | 4.1 | -7.4 | 2.2 | nt
COc1ccccc1N1CCN(/N=C/c2cc(OC)c(O)c(OC)c2)CC1 | 1.9 | -2.5 | 7.0 | -7.7 | 3.6 | 20.2* | -2.0
Cc1cccc(C)c1NC(=S)N(CCN1CCCCCC1)Cc1ccco1 | -0.1 | -6.4 | 1.1 | 2.3 | -7.8 | 17.9* | 4.7
Cc1cc(Nc2ccccc2)n(-c2ccc(C(=O)O)cc2)n1 | 5.9 | -3.7 | -3.2 | 3.5 | -3.2 | 23.4* | -3.5
CCOc1ccc(/C=C2\CCCc3c2nc2ccccc2c3C(=O)O)cc1OC | 14.1 | nt | nt | nt | nt | nt | nt
Nc1ccc(N2CCCCC2)c(Cl)c1 | -3.6 | -1.4 | -6.0 | -1.4 | 1.4 | -2.9 | nt
CNC(=O)c1c(NC(=O)c2ccc(S(=O)(=O)N3CCCCC3C)cc2)sc2c1CCN(C)C2 (stereo not drawn) | -2.4 | -11.2 | -1.4 | 4.0 | -6.7 | 17.3* | 5.8
COc1ccccc1C(=O)N1CCN(C(=O)[C@H]2O[C@@H](n3cnc4c(N)ncnc43)[C@H](O)[C@@H]2O)CC1 | nt | -4.7 | -6.5 | -5.8 | 0.8 | 23.0* | 21.3*
NC(=O)c1cc(S(=O)(=O)N2CCCC2)ccc1OCCOc1ccccc1F | -3.2 | 1.1 | 8.2 | 2.4 | 4.3 | 21.3* | 0.7
Cc1cc(C)cc(CC(=O)N2CCC2(C)C(=O)NS(=O)(=O)c2ccc(Br)cc2)c1 (stereo not drawn) | nt | 5.6 | -3.9 | -0.5 | -0.9 | -1.8 | nt
CCNC(=O)C1(C)CCCN1C(=O)c1ccc(-c2ccccc2)cc1 (stereo not drawn) | nt | -1.1 | -1.9 | -1.2 | -5.8 | -4.9 | nt
CCN1CCN(C(=O)/C(=C/c2ccco2)NC(=O)c2ccccc2)CC1 | 11.7 | -3.0 | -1.1 | 10.4 | -2.3 | 18.4* | 0.9
CN1CCC(=C2c3ccccc3C(O)c3ccccc32)CC1 (stereo not drawn) | 1.0 | -1.1 | 7.7 | -2.7 | -1.9 | 2.5 | nt
Oc1ccc(Br)cc1C1Nc2ccccc2S1 (stereo not drawn) | -11.1 | 2.0 | -2.6 | -3.6 | 4.1 | -6.1 | nt
CN(C)c1ccc(-c2csc(C(O)c3ccc(F)cc3)n2)cc1 (stereo not drawn) | nt | -3.7 | 12.2 | -3.3 | 1.0 | 8.4 | nt
